Assay outcomes (PubChem)
In the library only some 9.6% were active in any assay of this set; here they are far more common.
BaF3 tox = parental Ba/F3 cell viability inhibition, counter-screen for JAK2V617F inhibitor project, murine pro-B, CellTiter-Glo luminescence. actives 1.1% (n = 220,000). inhibition, % at 5.6 µM. CellTiter-Glo ATP luminescence;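 active = inhibition above a per-campaign cutoff, the mean inhibition of all tested compounds plus 3 SD, cut at about 27% in these data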
Ba/F3 V617F tox = reduced viability of JAK2V617F-dependent Ba/F3 cells, primary screen, JAK2V617F inhibitor project, cell-based, Ba/F3 EpoR-JAK2V617F, luminescence. ATP luminescence. inhibition, % at 5.6 µM. actives 1.1% (n = 220,000). AID 1446, 2008;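 active = inhibition above the campaign mean plus 3 SD over all tested compounds, cut at about 24% in these data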;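 also: cytokine-independent growth of Ba/F3 cells driven by EpoR plus mutant JAK2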
bCat nuc transl = modulators of beta-catenin nuclear translocation, primary screen, imaging, HeLa cells, immunofluorescence, high-content | nuclear translocation activity, % at 5 µM | actives 0.3% (n = 190,000) | AID 1665, 2009;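 active = nuclear translocation activity above 50% at 5 µM, with a well cell count of 50 or more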;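 also: per-cell ratio of nuclear to cytoplasmic median beta-catenin stain intensity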
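System: Human HeLa cells, endogenous beta-catenin | Compound dosing: 5 µM primary, 0.02–20 µM confirmation | Timing: 24 h compound exposure at 37°C, 5% CO2 | Measured by: Fluorescence imaging of beta-catenin antibody stain plus DAPI | Read-out basis: % activation of per-cell nuclear versus cytoplasmic median beta-catenin signal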
L major viab = Leishmania major promastigote growth inhibition, primary screen | Leishmania major promastigotes, resazurin fluorescence viability | inhibition, % at 10 µM | actives 9% (n = 200,000) | AID 1063, 2008; in the data active = inhibition above about 50%;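 also: promastigotes grown with compound for 44 hours at 28 °C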
MT stabilize HCS = microtubule stabilizers in HeLa cells, primary screen, imaging, high-content imaging | % tubulin-high responders, % at 10 µM | HeLa tubulin immunostaining HCS, 24 h; share of cells brighter than vehicle mean+2SD | AID 2205, 2009 | actives 0.83% (n = 200,000);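 active = plate Z-score above 3 for both tubulin-high and condensed-nucleus cell shares, with cell loss under 80%, at 10 µM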;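 also: anti alpha tubulin signal scored within the nucleus-defined area of each cell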
APP transl inh = inhibitors of APP translation via 5'UTR reporter, primary screen, APP 5'UTR luciferase, SH-SY5Y cells | SH-SY5Y APP 5'UTR-luciferase reporter, luminescence | actives 0.82% (n = 190,000) | inhibition, % at 2 µM;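 active = inhibition above a set limit, derived from the sample mean plus 3 SD, cut at about 45% in these data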
Hits are given with their value; i = inactive; nt = no result given.

SMILES | BaF3 tox | Ba/F3 V617F tox | bCat nuc transl | L major viab | MT stabilize HCS | APP transl inh
C#CCN1C(=O)C(O)(CC(=O)/C=C/C=C/c2ccccc2)c2ccccc21 (stereo not drawn) | i | i | i | i | i | i
Cc1ccc(C)c(C(=O)Cn2ncc(Cl)c(Cl)c2=O)c1 | i | i | i | 95 | i | i
CN1CCN(c2ccc(NC(=O)c3ccc(-c4ccc(Br)cc4)o3)cc2)CC1 | i | i | i | 99.2 | i | i
Fc1ccc(-c2nnc3ccc(N4CCc5ccccc5C4)nn23)cc1 | i | i | nt | i | i | i
Cc1ccccc1NC(=O)C1CCN(C2=NS(=O)(=O)c3ccccc32)CC1 | i | i | i | i | i | i
COc1cc(/C=N/n2cnnc2)ccc1OCc1ccc(C)cc1 | i | i | i | 96 | i | i
CCN(C(=O)COC(=O)c1cc(-c2ccccc2)nc2c1c(C)nn2-c1ccccc1)C1CCS(=O)(=O)C1 (stereo not drawn) | i | i | i | i | i | i
CCOc1ccc(CN2CCN(Cc3cccc4c3OCO4)CC2CCO)cc1 (stereo not drawn) | i | i | i | 77 | i | i
Cc1cccc(NC(=O)C(CC(C)C)NC(=O)C2CCC(C)CC2)n1 (stereo not drawn) | i | i | i | i | i | i
CCOc1ccc(-n2c(=O)c3c4c(sc3n(CC(=O)NCC3CCCO3)c2=O)CCC4)cc1 (stereo not drawn) | i | i | i | i | i | i
CC(C)C(C(=O)NCc1ccco1)N(C(=O)CNS(=O)(=O)c1ccc(Cl)cc1)C1CCCC1 (stereo not drawn) | i | i | nt | 89 | i | i
C/C(=N\NC(=O)Cn1ccc(C(F)(F)F)n1)c1ccco1 | i | i | i | i | i | i
Fc1cccc(Cc2noc(CN3CCC(c4ccncc4)CC3)n2)c1 | i | i | i | 95 | i | i
CCN(CC)CCN(CC(=O)N(C1CCCCC1)C1CCCCC1)C(=O)c1ccco1 | i | i | i | i | i | i
COC(=O)CCSC(=S)N1CCOCC1 | i | i | i | nt | nt | nt
COc1ccc(-c2cn3c4c(sc3n2)CCCC4)cc1 | i | i | nt | i | i | i
Cc1cccc(COc2ccc(/C=N/NC(=O)c3nnn(-c4nonc4N)c3COc3ccc(F)cc3)cc2)c1 | i | i | i | nt | nt | nt
CC(=O)C1=C(C)Nc2ncnn2C1c1ccccc1OCc1ccccc1 (stereo not drawn) | i | i | nt | 61.4 | i | i
CCOC(=O)c1[nH]c(C=O)c(C(=O)OCC)c1C | i | i | i | 87.8 | i | 91.4
CC[C@@H](C)[C@H](NC(=O)C1CCN(C(=O)[C@@H](NS(=O)(=O)c2ccc(C)cc2)C(C)C)CC1)C(=O)O | i | i | i | i | i | i
NC(=O)CC(NSc1ccccc1[N+](=O)[O-])C(=O)O (stereo not drawn) | i | i | i | i | i | i
COC(=O)c1ccc(Oc2cc(C)nc(Cl)n2)cc1 | i | i | i | i | i | i
O=c1c(N=Nc2ccc(O)cc2)c(-c2ccccc2)[nH]n1-c1ccc([N+](=O)[O-])cc1 | i | i | i | i | i | i
O=[N+]([O-])c1ccn(-c2nc(-c3ccccc3)cc(C(F)(F)F)n2)n1 | i | i | nt | 79.2 | i | i
Clc1ccc2c(N/N=C/c3ccccc3Br)ccnc2c1 | i | i | nt | 99.2 | i | i
CCOC(=O)c1c(C)oc2c(CN3CCN(C)CC3)c(Br)c(OC)c(O)c12 | i | i | i | 100.4 | i | i
COc1ccccc1N1CCN(C(=O)c2ccc(Cl)c(S(=O)(=O)NCc3ccco3)c2)CC1 | i | i | 129 | i | 50 | i
COCCCNCC1C(Oc2ccc(Cl)cc2)C(=O)N1c1ccccc1C (stereo not drawn) | i | i | i | 84 | i | i
CC(C)N1C/C(=C/c2ccsc2)C(=O)/C(=C/c2ccsc2)C1 | i | i | i | 100 | i | i
C=CCn1c(=O)/c(=C2/SC(C)=C(C)N2CC)s/c1=C1/C(=O)N(CC)C(=S)N1c1ccccc1 | i | i | i | i | i | i
